Results collected from several papers.
Target: Serine/threonine-protein kinase PAK 1 (PAK1, Homo sapiens, UniProt Q13153)

| Structure (SMILES) | observed | action | technique | tested at | quantity | value |
| --- | --- | --- | --- | --- | --- | --- |
| O=C1CCc2cc(Nc3cc(OC4CCOCC4)c([N+](=O)[O-])cc3Cl)ccc2N1 | cell-free assay | – | competition with immobilised ligand | 1 µM | remaining binding | 88% |
| Cc1cnc(NC2CCOCC2)nc1-n1cnc(C(=O)NC(CN)c2cc(F)cc(Cl)c2)c1 (centres unmarked) | enzyme activity | inhibitor | radiometric | 1 µM | remaining activity | 51% |
| Nc1ncnc2occ(-c3ccc(NC(=O)Nc4cc(C(F)(F)F)ccc4F)cc3)c12 | cell-free assay | inhibitor | – | 20 µM | remaining signal | 41% |
| Cc1ccc(C(=O)NCc2ccsc2)cc1C#Cc1cn(C(C)C)c2ncnc(N)c12 | enzyme activity | inhibitor | – | 1 µM | activity vs control | 82% |
| Oc1ccc(-c2nc(-c3ccncc3)c(-c3ccc(F)cc3)[nH]2)cc1 | cell-free assay | – | – | 0.5 µM | remaining signal | 97.3% |
| CC/C(=N\NC(=O)NCc1cccc(O)c1)c1ccc(O)c(C)c1O | enzyme activity | inhibitor | – | 0.1 µM | inhibition | -6.4% |
| Cc1c(NC(=O)c2cc(C(N)=O)nc3cc(F)ccc23)c(C(F)(F)F)nn1Cc1ccc(C(C)(C)C)cc1 | cell-free assay | – | competition with immobilised ligand | 1 µM | remaining binding | 98% |
| Cc1ccc(NC(=O)c2ccc(C)c(C(F)(F)F)c2)cc1C#Cc1nn(C2CCC(O)CC2)c2ncnc(N)c12 (centres unmarked) | cell-free assay | – | – | 10 µM | remaining signal | 87% |
| CCc1ccccc1C(=O)Nc1n[nH]c2c(C)c(F)c(C3C(C#N)=C(C)N(C)C(C)=C3C#N)cc12 | cell-free assay | – | competition with immobilised ligand | 1 µM | remaining binding | 82% |
| O=C(Nc1cnn(-c2csc(C(=O)NC3COC3)c2)c1)Nc1c(F)cccc1Cl | enzyme activity | inhibitor | – | 5 µM | remaining activity | 81.2% |
| CCOC(=O)c1cc2cc(-c3cc(C(=O)NCc4ccc(C(=O)O)cc4)nn3C)ccc2[nH]1 | cell-free assay | – | competition with immobilised ligand | 0.1 µM | remaining binding | 92% |
| Cc1sc(C(=O)NC2COC2)cc1-n1cc(NC(=O)Nc2c(F)cccc2Cl)cn1 | enzyme activity | inhibitor | – | 10 µM | remaining activity | 104% |
| COc1ccc2c(c1)O[C@H](c1ccc(OC)c(OC)c1)C[C@@H]2NC(=O)C1(c2ccc3c(c2)OC(F)(F)O3)CC1 | cell-free assay | – | competition with immobilised ligand | 1 µM | remaining binding | 100% |
| O=C(CSc1nc2nccnc2c(=O)n1CCc1ccccc1)Nc1nccs1 | enzyme activity | inhibitor | – | 10 µM | inhibition | 19% |
| COc1cc2ncnc(Nc3ccc(F)c(Cl)c3)c2cc1OCCCN1CCOCC1 | cell-free assay | – | – | 0.5 µM | remaining signal | 104% |
| CC(C)(C)c1nc2c(s1)c1nc(N)ncc1c1ccc(NS(=O)(=O)c3c(F)cccc3F)c(F)c12 | enzyme activity | inhibitor | radiometric | 1 µM | remaining activity | 93% |
| CN(C)C1CCN(CC#Cc2nn(C3CCCC3)c3nc(NCc4ccccc4)ncc23)C1 (centres unmarked) | enzyme activity | inhibitor | FRET | 10 µM | inhibition | 1% |
| CS(=O)(=O)N1CCCC(NC(=O)[C@H](CCC2CCCCC2)NC(=O)c2ccc(CNC(=O)c3cnc4ccccn34)cc2)C1 (some centres unmarked) | cell-free assay | – | competition with immobilised ligand | 0.1 µM | remaining binding | 82% |
| O=C1NC(=O)c2cc(Nc3ccc(F)cc3)c(Nc3ccc(F)cc3)cc21 | cell-free assay | – | – | 0.5 µM | remaining signal | 95.5% |
| COc1cc2ncnc(Nc3ccc(Oc4ccccc4)c(C)c3C)c2cc1OC | enzyme activity | inhibitor | – | 1 µM | inhibition | 5% |
